Laboratory results from ChEMBL document CHEMBL3627612, “Hirsutinolide Series Inhibit Stat3 Activity, Alter GCN1, MAP1B, Hsp105, G6PD, Vimentin, TrxR1, and Importin α-2 Expression, and Induce Antitumor Effects against Human Glioma” (J Med Chem, 2015).
Calls of active or inactive are those of the source. The rule behind the calls is not given here.

Legend:
[1] = Cytotoxicity against mouse V-Src -transformed NIH/3T3 cells at 1 uM by trypan blue exclusion with phase contrast microscopy; assay type: cell-based; conditions: nih3t3, 1 µM
U-251 = experiment: Induction of apoptosis in human U251MG cells assessed as PARP level at 8 uM after 24 to 48 hrs by immunoblot analysis; assay type: functional, cell-based
[2] = Cytotoxicity against mouse NIH/3T3 cells at 1 uM by trypan blue exclusion with phase contrast microscopy; assay type: cell-based; conditions: nih3t3, 1 µM
[3] = Decrease in vimentin expression in human U251MG cells at 5 uM for 1 hr by mass spectrometry relative to control; assay type: functional, cell-based; conditions: U-251
Summary of the method: (§1)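 Global proteomic mass spectrometry of lysates from U251MG cells treated 1 h with 5 μM compound; protein levels expressed relative to DMSO-treated cells.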

[4] = target: T1, Signal transducer and activator of transcription 3 (Homo sapiens, UniProt P40763); experiment: Inhibition of Stat3 phosphorylation in human U251MG cells transfected with Stat3 flag-tagged C-terminal domain at 5 uM after 1.5 hrs by immunoblot analysis; assay type: cell-based; conditions: U-251
T1 sequence (P40763 whole entry, the tested form may be a part): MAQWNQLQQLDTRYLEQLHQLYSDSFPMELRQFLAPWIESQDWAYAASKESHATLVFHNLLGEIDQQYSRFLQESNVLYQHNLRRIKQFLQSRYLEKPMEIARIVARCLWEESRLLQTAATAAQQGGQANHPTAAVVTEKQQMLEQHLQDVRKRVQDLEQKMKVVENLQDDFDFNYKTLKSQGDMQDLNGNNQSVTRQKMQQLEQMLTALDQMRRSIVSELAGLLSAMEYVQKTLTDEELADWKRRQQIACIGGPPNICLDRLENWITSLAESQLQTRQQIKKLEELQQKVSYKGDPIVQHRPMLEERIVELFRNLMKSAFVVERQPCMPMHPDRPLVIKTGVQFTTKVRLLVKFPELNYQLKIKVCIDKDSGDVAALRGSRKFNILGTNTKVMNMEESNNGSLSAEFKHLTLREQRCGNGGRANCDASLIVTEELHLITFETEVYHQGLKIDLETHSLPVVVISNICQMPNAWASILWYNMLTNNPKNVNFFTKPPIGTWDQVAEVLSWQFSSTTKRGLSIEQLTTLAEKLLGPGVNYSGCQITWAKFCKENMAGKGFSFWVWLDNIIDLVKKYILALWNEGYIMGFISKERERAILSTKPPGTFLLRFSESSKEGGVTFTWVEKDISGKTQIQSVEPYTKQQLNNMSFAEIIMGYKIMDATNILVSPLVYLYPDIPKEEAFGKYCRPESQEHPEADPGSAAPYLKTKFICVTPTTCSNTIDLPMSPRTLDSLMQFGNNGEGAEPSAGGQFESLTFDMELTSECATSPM
Summary of the method: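 U251MG cells transiently transfected with 7.5–21 μg FLAG-Stat3 NTD, CCD, DBD or CTD plasmid, or pcDNA3 mock. Re-seeded 24 h later; after another 18 h, treated with or without 5 μM compound for 1.5 h. Whole-cell lysates immunoblotted for FLAG, pY705Stat3, Stat3, GAPDH. 0.025% DMSO control. Representative of 2 independent determinations.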

[5] = target: T1, Signal transducer and activator of transcription 3; experiment: Inhibition of Stat3 activity in human U251MG cells assessed as decrease in c-Myc expression at 5 uM after 24 hrs by immunoblot analysis; assay type: cell-based; conditions: U-251
Summary of the method: (§2)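 U251MG cells treated with 5 μM compound for 0–24 h. Whole-cell lysates immunoblotted for pStat3, Stat3, c-Myc, Bcl-2, Bcl-xL, Mcl-1, GAPDH. Control was 0.025% DMSO.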

[6] = target: T1, Signal transducer and activator of transcription 3; experiment: Inhibition of Stat3 activity in human U251MG cells assessed as decrease in Bcl-xl expression at 5 uM after 24 hrs by immunoblot analysis; assay type: cell-based; conditions: U-251; summary of the method: as §2
[7] = Decrease in TNAP2 expression in human U251MG cells at 5 uM for 1 hr by mass spectrometry relative to control; assay type: functional, cell-based; conditions: U-251; summary of the method: as §1

| inhibition [4] | inhibition [5] | inhibition [6] | Compound | Activity [1] | Activity (U-251) | Activity [2] | fold change (FC) [3] | fold change (FC) [7] |
| --- | --- | --- | --- | --- | --- | --- | --- | --- |
|  |  |  | C/C=C(\C)C(=O)OCC1=C2/C(=C\[C@@]3(C)CC[C@](O)(O3)[C@H](C)C[C@@H]2O)OC1=O | Toxic | inactive | Non-toxic |  |  |
| Active | Active | Active | C/C=C(\C)C(=O)O[C@H]1C[C@@H](C)[C@]2(O)CC[C@](C)(/C=C3/OC(=O)C(COC(C)=O)=C31)O2 |  |  |  | 0.308 | 0.449 |
